Values after ≈ are worked out from the molar mass of the structure shown.
How the values were obtained:
[1] = target: T1, Proteinase-activated receptor 1 (Homo sapiens) (UniProt P25116); experiment: Inhibition of SFLLRN-NH2-stimulated PAR1-mediated platelet activation in […] assessed as surface expression of P-selectin at 10 uM after 20 mins by flow cytometry; format: cell-based
T1 sequence (whole entry): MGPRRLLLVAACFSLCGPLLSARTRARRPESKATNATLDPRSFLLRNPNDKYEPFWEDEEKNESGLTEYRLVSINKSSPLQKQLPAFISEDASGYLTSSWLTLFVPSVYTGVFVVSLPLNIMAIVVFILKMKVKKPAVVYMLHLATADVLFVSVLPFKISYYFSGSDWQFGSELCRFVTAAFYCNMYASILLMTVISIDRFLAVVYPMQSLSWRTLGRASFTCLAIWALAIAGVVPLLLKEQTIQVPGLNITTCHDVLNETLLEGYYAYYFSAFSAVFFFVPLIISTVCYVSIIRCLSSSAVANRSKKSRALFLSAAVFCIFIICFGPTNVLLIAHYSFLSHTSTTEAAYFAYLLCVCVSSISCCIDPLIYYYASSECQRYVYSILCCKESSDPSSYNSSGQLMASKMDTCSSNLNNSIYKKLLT

[2] = target: T2, Proteinase-activated receptor 1 (Homo sapiens, UniProt P25116); experiment: Inhibition of SFLLRN-NH2-stimulated PAR1-mediated platelet activation in […] assessed as surface expression of P-selectin after 20 mins by flow cytometry; set-up: species or system Plasma
T2 sequence (P25116 whole entry): T1 sequence (whole entry)

[3] = system: Plasma; experiment: Metabolic stability in mouse plasma assessed as compound remaining at 5 uM after 5 hrs; format: ADME, cell-free
Summary of the method: (§1)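 Compound incubated in human or mouse plasma; stability reported as percent remaining after 5 h.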

[4] = system: Plasma; experiment: Metabolic stability in human plasma assessed as compound remaining at 5 uM after 5 hrs; format: ADME, cell-free; summary of the method: as §1
[5] = system: Plasma; experiment: Plasma protein binding in human; format: ADME, cell-free
[6] = system: Plasma; experiment: Plasma protein binding in mouse; format: ADME, cell-free
[7] = Solubility of the compound in phosphate buffered saline; format: physicochemical; details: buffer
[8] = target: T1, Proteinase-activated receptor 1 (Homo sapiens); experiment: Inhibition of SFLLRN-NH2-stimulated PAR1-mediated platelet activation in platelet-rich human plasma assessed as surface expression of P-selectin at 3 uM after 20 mins by flow cytometry; details: Platelets, in the assay text read “gel-filtered human platelets” for “platelet-rich human plasma”
Summary of the method: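 Gel-filtered human platelets (0.5–1 × 10⁸/mL) exposed to antagonist at 3 μM, then challenged with 5 μM SFLLRN for 10 min. Platelets stained with PE-conjugated AC1.2 anti-P-selectin antibody for 20 min at 37 °C, diluted in PBS and measured immediately by flow cytometry.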

Row | SMILES | inhibition [1] | IC50 [2] | also measured
1 | CCCC(=O)Nc1cccc(NC(=O)c2ccc(OC)cc2)c1 | 15% | – | –
2 | CCCC(=O)Nc1cccc(NC(=O)c2cccc(C#N)c2)c1 | 70% | – | –
3 | CCCC(=O)Nc1cccc(NC(=O)c2ccccc2S(C)(=O)=O)c1 | 21% | – | –
4 | CCCC(=O)Nc1cccc(NC(=O)c2ccccc2-c2ccccc2)c1 | < 1% | – | –
5 | CCCC(=O)Nc1cccc(NC(=O)c2cccc(S(C)(=O)=O)c2)c1 | 25% | – | –
6 | O=C(Nc1cccc(NC(=O)C2CCCC2)c1)c1ccccc1Br | 91% | 520 nM | Stability [3]: 26%
7 | CCCCNc1cccc(NC(=O)c2ccccc2Br)c1 | > 99% | 340 nM | Stability [4]: 99%; Stability [3]: 97%; PPB [5]: 97%; PPB [6]: 96%
8 | CCCC(=O)Nc1ccc(NC(=O)c2ccccc2Br)cc1 | 1% | – | –
9 | CN(C(=O)c1ccccc1Br)c1cccc(NC(=O)C2CCCC2)c1 | < 1% | – | Stability [4]: 64%; Stability [3]: 40%; PPB [5]: 95%; PPB [6]: 90%
10 | O=C(Nc1cccc(N2CCCCC2=O)c1)c1ccccc1Br | 9% | – | Stability [4]: 94%; Stability [3]: 82%; PPB [5]: 82%; PPB [6]: 72%
11 | CCCC(=O)Nc1cccc(NC(=O)c2cccc(C)c2)c1 | 88% | – | –
12 | CCCC(=O)Nc1cccc(NC(=O)c2cccc(NC(C)=O)c2)c1 | 55% | – | –
13 | CCCC(=O)Nc1cccc(C(=O)Nc2ccccc2Cl)c1 | 67% | – | –
14 | CCCC(=O)Nc1cccc(NCc2ccccc2Br)c1 | 60% | – | Stability [4]: 73%; Stability [3]: 1%
15 | CCS(=O)(=O)Nc1cccc(NC(=O)c2ccccc2Br)c1 | 27% | – | Stability [4]: 99%; Stability [3]: > 99%; PPB [5]: 93%; PPB [6]: 69%
16 | CCCC(=O)Nc1cccc(NC(=O)c2cccc([N+](=O)[O-])c2)c1 | 55% | – | –
17 | O=C(Nc1cccc(NC(=O)c2ccccc2Br)c1)c1ccccc1 | 67% | – | –
18 | CCCC(=O)Nc1cccc(NC(=O)c2ccc(Cl)cc2)c1 | 80% | – | –
19 | CCCC(=O)Nc1ccnc(NC(=O)c2ccccc2Br)c1 | < 1% | – | –
20 | CCCC(=O)Nc1ccc(Cl)c(NC(=O)c2ccccc2Br)c1 | 35% | – | –
21 | CCCC(=O)Nc1cccc(NC(=O)c2ccccc2)c1 | 64% | – | –
22 | CCCC(=O)Nc1cccc(NC(=O)c2ccccc2F)c1 | 99% | 970 nM | –
23 | CCCC(=O)Nc1cccc(NC(=O)c2ccccc2C(=O)N(C)C)c1 | 48% | – | –

Row | SMILES | inhibition [1] | IC50 [2] | also measured
24 | CC(C)CC(=O)Nc1cccc(NC(=O)c2ccccc2Br)c1 | > 99% | 290 nM | solubility [7]: 20 µM (≈ 7.51 µg/mL); Stability [4]: 90%; Stability [3]: 65%; PPB [5]: 93%; PPB [6]: 87%
25 | CCCC(=O)Nc1cccc(NC(=O)c2ccc(C(F)(F)F)cc2)c1 | 30% | – | –
26 | CC(C)CNC(=O)c1coc(NC(=O)c2ccccc2Br)n1 | < 1% | – | –
27 | CCCC(=O)Nc1cccc(NC(=O)c2ccc(C)cc2)c1 | 25% | – | –
28 | CCCC(=O)Nc1cccc(NC(=O)c2cccc(-c3ccccc3)c2)c1 | 98% | 2200 nM | –
29 | O=C(Nc1cccc(N2CCCS2(=O)=O)c1)c1ccccc1Br | 8% | – | Stability [4]: > 99%; Stability [3]: 98%; PPB [6]: 76%
30 | CCCCS(=O)(=O)Nc1cccc(NC(=O)c2ccccc2Br)c1 | 31% | – | Stability [4]: 97%; Stability [3]: > 99%
31 | CC(=O)Nc1cccc(NC(=O)c2ccccc2Cl)c1 | 35% | – | –
32 | CCCC(=O)Nc1cccc(NC(=O)c2c(C)cccc2C)c1 | 98% | 3000 nM | –
33 | CCCC(=O)Nc1cccc(NC(=O)c2ccccc2CC)c1 | > 99% | 520 nM | –
34 | CCCC(=O)Nc1cccc(NC(=O)c2cnc3ccccc3c2)c1 | 10% | – | –
35 | CCCC(=O)Nc1cccc(NC(=O)c2ccco2)c1 | 30% | – | –
36 | CCCCC(=O)Nc1cccc(NC(=O)c2ccccc2Br)c1 | < 1% | – | –
37 | CCCC(=O)Nc1ccc2nc(-c3ccccc3Br)[nH]c2c1 | 39% | – | –
38 | CCCC(=O)Nc1cccc(N(C)C(=O)c2ccccc2Br)c1 | < 1% | – | Stability [4]: 19%; Stability [3]: < 1%; PPB [5]: 89%
39 | CCCC(=O)Nc1cccc(NC(=O)c2ccc(F)cc2Br)c1 | > 99% | 390 nM | –
40 | CCCC(=O)Nc1cccc(NC(=O)c2ccccc2C(F)(F)F)c1 | 99% | 1290 nM | –
41 | CCS(=O)(=O)N1CCCc2ccc(NC(=O)c3ccccc3Br)cc21 | 26% | – | Stability [4]: > 99%; Stability [3]: 97%; PPB [5]: 98%; PPB [6]: 96%
42 | CCCC(=O)Nc1cccc(NC(=O)c2ccccc2OC)c1 | 50% | – | –
43 | CCOC(=O)Nc1cccc(NC(=O)c2ccccc2Br)c1 | 98% | 2640 nM | Stability [4]: 85%; Stability [3]: 56%; PPB [5]: 95%; PPB [6]: 87%
44 | CC(=O)N1CCCc2ccc(NC(=O)c3ccccc3Br)cc21 | 10% | – | Stability [4]: 92%; Stability [3]: 71%; PPB [6]: 89%
45 | CCCC(=O)Nc1cccc(NC(=O)c2ccc(F)cc2)c1 | 85% | – | –
46 | CCCC(=O)Nc1cccc(NC(=O)c2cccc(Cl)c2)c1 | – | – | inhibition [8]: 80%

Row | SMILES | inhibition [1] | IC50 [2] | also measured
47 | CCCC(=O)Nc1cccc(NC(=O)c2ccc(S(C)(=O)=O)cc2)c1 | 10% | – | –
48 | Cc1ccccc1C(=O)Nc1cccc(NC(=O)Cc2ccc(Cl)cc2)c1 | 40% | – | –
49 | CCCC(=O)Nc1cccc(NC(=O)c2ccccc2Cl)c1 | > 99% | 1100 nM | –
50 | CCCC(=O)Nc1cccc(NC(=O)c2cc(Cl)ccc2Br)c1 | 68% | 380 nM | –
51 | CCCNC(=O)c1cccc(NC(=O)c2ccccc2Cl)c1 | 99% | 1800 nM | –
52 | CCCNC(=O)c1coc(NC(=O)c2ccccc2Br)n1 | < 1% | – | –
53 | CCCC(=O)N(C)c1cccc(NC(=O)c2ccccc2Br)c1 | 8% | – | Stability [4]: 90%; Stability [3]: 85%; PPB [5]: 98%; PPB [6]: 85%
54 | CCCC(=O)Nc1cccc(NC(=O)c2cccc(Cl)c2Cl)c1 | 99% | 3120 nM | –
55 | CCCC(=O)Nc1cccc(NC(=O)c2ccccc2C)c1 | 98% | 770 nM | –
56 | CCCC(=O)Nc1cccc(NC(=O)c2cccnc2)c1 | < 1% | – | –
57 | CCC(C)(C)C(=O)Nc1cccc(NC(=O)c2ccccc2Br)c1 | 21% | – | Stability [4]: > 99%; Stability [3]: > 99%; PPB [5]: 95%
58 | CCCC(=O)Nc1cccc(NC(=O)c2cccc(Oc3ccccc3)c2)c1 | – | – | inhibition [8]: 65%
59 | O=C(Nc1cc(NC(=O)C2CCCC2)ccn1)c1ccccc1Br | < 1% | – | –
60 | CC(C)C(=O)Nc1cccc(NC(=O)c2ccccc2Br)c1 | 88% | 1410 nM | Stability [3]: 83%
61 | CCC(=O)Nc1cccc(NC(=O)c2ccccc2Br)c1 | – | 1680 nM | inhibition [8]: 95%
62 | Cc1ccccc1C(=O)Nc1cccc(NC(=O)CC(C)C)c1 | > 99% | 1120 nM | Stability [4]: > 99%; Stability [3]: 69%; PPB [5]: 96%; PPB [6]: 83%
63 | CCC(=O)Nc1cccc(NC(=O)c2ccccc2C)c1C | 5% | – | –
64 | O=C(Nc1ccnc(NC(=O)c2ccccc2Br)c1)c1ccccc1 | 11% | – | –
65 | CCCC(=O)Nc1cccc(NC(=O)c2ccccc2OC(F)(F)F)c1 | > 99% | 710 nM | –
66 | CCCC(=O)Nc1cccc(NC(=O)c2c(Cl)cccc2Br)c1 | > 99% | 2280 nM | –
67 | CCCC(=O)Nc1cccc(NC(=O)c2cc(C)ccc2Br)c1 | > 99% | 480 nM | –
68 | CCCC(=O)Nc1cccc(NC(=O)c2cc(F)ccc2Br)c1 | > 99% | 600 nM | –
